# Results collected from several papers.
# Lines come from different studies, so protocols differ.
# Target: Serine/threonine-protein kinase DCLK1 (DCLK1, Homo sapiens, UniProt O15075)
# One construct used (O15075 1-740): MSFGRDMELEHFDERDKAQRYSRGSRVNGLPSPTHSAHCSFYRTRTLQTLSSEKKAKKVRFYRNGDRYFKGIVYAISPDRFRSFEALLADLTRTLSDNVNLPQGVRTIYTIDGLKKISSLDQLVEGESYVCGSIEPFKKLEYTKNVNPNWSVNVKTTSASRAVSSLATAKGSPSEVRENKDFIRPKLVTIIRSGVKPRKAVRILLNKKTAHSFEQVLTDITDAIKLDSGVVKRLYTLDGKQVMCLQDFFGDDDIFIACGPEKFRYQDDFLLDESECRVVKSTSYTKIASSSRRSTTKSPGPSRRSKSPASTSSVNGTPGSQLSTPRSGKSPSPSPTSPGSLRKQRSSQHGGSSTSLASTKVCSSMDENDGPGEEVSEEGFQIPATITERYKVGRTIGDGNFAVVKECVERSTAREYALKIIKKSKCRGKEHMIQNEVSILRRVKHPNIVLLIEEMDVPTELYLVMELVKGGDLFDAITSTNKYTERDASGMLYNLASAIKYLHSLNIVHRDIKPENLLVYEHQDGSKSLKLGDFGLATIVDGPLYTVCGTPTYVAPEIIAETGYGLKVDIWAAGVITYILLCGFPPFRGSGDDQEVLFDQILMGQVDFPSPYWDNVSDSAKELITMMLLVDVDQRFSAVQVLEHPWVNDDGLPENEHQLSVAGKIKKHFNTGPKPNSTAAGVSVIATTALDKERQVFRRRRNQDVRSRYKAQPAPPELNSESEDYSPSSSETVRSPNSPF
SMILES,assay,setting,quantity,result
Cc1sc(C(=O)NC2COC2)cc1-n1cc(NC(=O)Nc2c(F)cccc2Cl)cn1,"enzyme activity, inhibitor",10 µM,remaining activity,67.2%
CC(C)(O)[C@H]1CC[C@H](Nc2ccc3ncc(-c4cccc(C(F)(F)F)c4)n3n2)CC1,"enzyme activity, inhibitor",1 µM,remaining activity,93.4%
Cn1c2c(c3ccc(Cl)c(Cl)c31)C(C#N)C1(CCOCC1)NC2=O (centres unmarked),"thermal stability, DSF",10 µM,ΔTm,0 °C
O=C(Nc1cnn(-c2csc(C(=O)NC3COC3)c2)c1)Nc1ccccc1Cl,"enzyme activity, inhibitor",5 µM,remaining activity,99.2%
Cc1c(NC(=O)c2cc(C(N)=O)nc3cc(F)ccc23)c(C(F)(F)F)nn1Cc1ccc(C(C)(C)C)cc1,"cell-free assay, competition with immobilised ligand",1 µM,remaining binding,91%
Cn1c2c(Cl)c(Cl)ccc2c2cc[nH]c(=O)c21,"thermal stability, DSF",10 µM,ΔTm,-0.1 °C
Nc1cnc(N2CCc3cc(S(=O)(=O)Nc4c(F)cc(Cl)cc4F)cc(N4CCCC4=O)c32)nc1,"cell-free assay, competition with immobilised ligand",1 µM,remaining binding,100%
O=C(CSc1nc2nccnc2c(=O)n1CCc1ccccc1)Nc1nccs1,"enzyme activity, inhibitor",10 µM,inhibition,14%
Nc1ncnc2occ(-c3ccc(NC(=O)Nc4cc(C(F)(F)F)ccc4F)cc3)c12,"cell-free assay, inhibitor",20 µM,remaining signal,80%
Cc1ccc(C(=O)Nc2ccc(CN3CCN(C)CC3)c(C(F)(F)F)c2)cc1C#Cc1cnc2cccnn12,"enzyme activity, inhibitor",23.5 nM,remaining activity,93%
Cn1c2c(c3ccc(Cl)c(Cl)c31)C(C#N)C1(CCN(C(=O)OC(C)(C)C)CC1)NC2=O (racemic),"thermal stability, DSF",10 µM,ΔTm,0 °C
CS(=O)(=O)Nc1cccc(-c2csc(NC(=O)CSc3nc4nccnc4c(=O)n3CCc3ccccc3)n2)c1,"enzyme activity, inhibitor",10 µM,inhibition,1%
Cn1c2c(Cl)c(Cl)ccc2c2cc(N)[nH]c(=O)c21,"thermal stability, DSF",10 µM,ΔTm,0.1 °C
CC(=O)N1CCC(c2ccc(C(=O)NC(=N)N)cc2C(F)(F)F)CC1,"cell-free assay, competition with immobilised ligand",1 µM,remaining binding,100%
